For 36 sequences, folding enthalpy and Tm results are on record in the array DNA melting data of Ke et al. (doi:10.1101/2024.01.08.574731).

The nature of series [1]: folding enthalpy; higher = less favourable; fluorescence melt of hairpins on a sequencing array, two-state fit. Particulars: sodium 0.088 M. Put shortly: (§1)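 Cy3 signals were normalised both to pre-quench Cy3 and to control constructs. They came from library hairpins carrying annealed Cy3 and quencher oligos on a sequenced MiSeq flow cell, imaged in 50 mM Na-HEPES pH 8.0, 25 mM NaCl, in 2.5 °C steps up to 60 °C. Bootstrapped two-state fits gave melting temperature and folding enthalpy, and four replicates were combined by inverse variance. Fitted temperatures were then raised by 9.35 °C to match UV melts.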

A short description of series [2]: melting temperature; fluorescence melt of hairpins on a sequencing array, two-state fit, raised by 9.35 °C to match UV melts. Particulars: sodium 0.088 M. In a few lines: as §1

Consider GATGCCGAAAGGCGTATC ((((((....)))..))), for which the folding enthalpy in series [1] is -11.5 kcal/mol. Also, in series [2], the Tm stood at 36.4 °C.
Turning to GATGCCGGAAACGACATC ((((.((....)).)))), the folding enthalpy in series [1] was -38.3 kcal/mol. Further, the Tm in series [2] was determined as 48.2 °C.
In the case of GATGCCGGAAACGGTATC (((.(((....))).))), the folding enthalpy in series [1] was -42.9 kcal/mol. Moreover, the Tm in series [2] is 53.9 °C.
The matching figures for GATGCGACGAAAGTCATC (((..(((....)))))): -13 kcal/mol and 27.8 °C.
Regarding GATGCGCGAAAGCGATC (((.(((....)))))), the folding enthalpy in series [1] was -12 kcal/mol. The Tm in series [2] worked out at 41.3 °C.
GATGCGGGAAACCGTATC (((.(((....))).))): the folding enthalpy in series [1] is -34.4 kcal/mol. The Tm in series [2] was 50.3 °C.
Take GATGCTGGAAACGGCATC (((((.(....).))))): the folding enthalpy in series [1] was -44.1 kcal/mol. Besides, in series [2], the Tm came out at 54.3 °C.
Consider GATGGACGAAAGTCAATC (((.(((....))).))), for which the folding enthalpy in series [1] is -26.3 kcal/mol. Moreover, the Tm in series [2] stood at 48.1 °C.
As for GATGGAGGAAACTCCGTC ((.((((....)))).)), in series [1], the folding enthalpy was -31.9 kcal/mol. Besides, the Tm in series [2] was 48.9 °C.
The matching figures for GATGGAGGAAACTTCATC ((((.((....)).)))): -37.5 kcal/mol and 39.6 °C.
For the sequence GATGGCGAAAGCCAATC ((((((....))).))), the folding enthalpy in series [1] was -14.1 kcal/mol. Further, the Tm in series [2] was found to be 50.7 °C.
As to GATGGCGAAAGCCGAATC ((((((....)))..))), the folding enthalpy in series [1] was -8.36 kcal/mol. The Tm in series [2] is 34.4 °C.
The matching figures for GATGGCGAAAGCCTAATC ((((((....)))..))): -9.84 kcal/mol and 32 °C.
For GATGGCGGAAACGCTATC (((.(((....))).))) the same measures were -27.2 kcal/mol and 52 °C.
Turning to GATGGGGCGAAAGCCATC (((..(((....)))))), the folding enthalpy in series [1] is -12 kcal/mol. Besides, the Tm in series [2] turned out to be 38.1 °C.
With GATGGGGGAAACCTCGTC ((.(.((....)).).)), the folding enthalpy in series [1] was -20 kcal/mol. The Tm in series [2] worked out at 33.2 °C.
Regarding GATGGTGCGAAAGCAATC (((..(((....)))))), in series [1], the folding enthalpy was -8.86 kcal/mol. For the same sequence, the Tm in series [2] stood at 28.7 °C.
Regarding GATGGTGGAAACACCGTC ((.((((....)))).)), the folding enthalpy in series [1] is -23.7 kcal/mol. Moreover, the Tm in series [2] stood at 53.6 °C.
Take GATGGTGGAAACACTATC (((.(((....))).))): the folding enthalpy in series [1] was -31 kcal/mol. Further, the Tm in series [2] was 43.1 °C.
With GATGGTGGAAACGCTATC (((.(.(....).).))), the folding enthalpy in series [1] was -16.2 kcal/mol. The Tm in series [2] was 31.3 °C.
Consider GATGGTGGAAACGTCATC ((((..(....)..)))), for which the folding enthalpy in series [1] was -19.6 kcal/mol. Further, in series [2], the Tm turned out to be 33.3 °C.
For the sequence GATGTCCGAAAGGAAATC (((.(((....))).))), in series [1], the folding enthalpy was -24 kcal/mol. Also, the Tm in series [2] was determined as 43.6 °C.
For GATGTCGGAAACAACATC (((((.(....).))))), the folding enthalpy in series [1] was -28.9 kcal/mol. Moreover, the Tm in series [2] was 35.7 °C.
Take GATGTCGGAAACGGTATC (((..((....))..))): in series [1], the folding enthalpy is -21.2 kcal/mol. For the same sequence, the Tm in series [2] was found to be 31.6 °C.
In the case of GATGTGACGAAAGTCATC (((..(((....)))))), in series [1], the folding enthalpy is -12 kcal/mol. Besides, in series [2], the Tm came to 34.2 °C.
Turning to GATGTGCGAAAGCAATC (((.(((....)))))), the folding enthalpy in series [1] was -11.3 kcal/mol. Moreover, the Tm in series [2] was determined as 38.2 °C.
The matching figures for GATGTGGGAAACTACATC (((((.(....).))))): -36.5 kcal/mol and 44.9 °C.
As for GATGTTGGAAACAACATC (((((((....))))))), the folding enthalpy in series [1] is -44.6 kcal/mol. For the same sequence, in series [2], the Tm turned out to be 58.4 °C.
Turning to GATGTTGGAAACAGTATC (((..((....))..))), in series [1], the folding enthalpy is -10.2 kcal/mol. Further, the Tm in series [2] worked out at 27 °C.
The matching figures for GATTAAGAAATTAATC ((((((....)))))): -14.9 kcal/mol and 30.4 °C.
For the sequence GATTAAGCGAAAGCTATC (((..(((....)))))), in series [1], the folding enthalpy was -9.58 kcal/mol. For the same sequence, the Tm in series [2] was found to be 29.5 °C.
For GATTAAGGAAACTTGATC (((.(((....))).))) the same measures were -26.6 kcal/mol and 30.3 °C.
Take GATTACCGAAAGGTGATC (((.(((....))).))): in series [1], the folding enthalpy was -37.5 kcal/mol. For the same sequence, in series [2], the Tm was found to be 51.8 °C.
On to GATTACGAAAGTAATC ((((((....)))))), for which the folding enthalpy in series [1] was -40 kcal/mol. Further, the Tm in series [2] came out at 56.4 °C.
Take GATTACGAAAGTATGATC ((((((....)))..))): the folding enthalpy in series [1] was -6.67 kcal/mol. Also, in series [2], the Tm came out at 14.5 °C.
As for GATTACGGAAACGTAACC (.(((((....))))).), in series [1], the folding enthalpy is -16.6 kcal/mol. Moreover, the Tm in series [2] amounted to 33.8 °C.
